Measurements reported in the EternaBench riboswitch data.

System: MS2 coat protein
Assay: apparent Kd, MS2 coat protein; higher = weaker binding; RNA-MaP array; FMN 200 µM where present
Method in brief: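 Binding was read on Illumina sequencing-chip clusters where stalled E. coli RNA polymerase had transcribed each design. A titration of SNAP-549-labelled MS2 coat protein began at 0.7 or 1.5 nM and doubled to 3 µM, once without ligand and once with constant ligand, in 100 mM Tris-HCl pH 7.5, 80 mM KCl, 4 mM MgCl2, BSA, DTT, yeast tRNA and Tween-20. The apparent Kd is the median of filtered per-cluster binding-curve fits, based on green signal normalised to red-channel RNA signal and control-cluster median Fmax.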

[1] = designed as: OFF switch for flavin mononucleotide, no ligand
[2] = ligand present: flavin mononucleotide, designed as: OFF switch for flavin mononucleotide
[3] = designed as: ON switch for flavin mononucleotide, no ligand
[4] = ligand present: flavin mononucleotide, designed as: ON switch for flavin mononucleotide

Sequence | apparent Kd [1] | apparent Kd [2] | apparent Kd [3] | apparent Kd [4]
ACUGUUUGACUCCUCUUAUACAUGAGGAUCACCCAUGUUAUCGAGGAUAUGCAUUAGAGUGUUUAGCAGAAGGCGAUGUAAUUG | 0.00672 µM | 0.0144 µM |  | 
GUGCGGUGAGGAUAUACGUAGGUGAAAAUCUGUGUGUUCCUACAUGAGGAUCACCCAUGUAGAAGGCAUGUCAC | 0.0535 µM | 0.143 µM |  | 
UGCGUACAAGCAGACAUGAGGAUCACCCAUGUAGUCUUAUGCGAGGAUAUCGGGAAGGAGGAUUCCGAGAAGGUGCGGUGAGCC |  |  | 0.0254 µM | 0.0219 µM
UUUACAUGAGGAUCACCCAUGUAUAGAACGGUUAAUCAAAGUGAGGAUAUACAUAAUUUUGUAUUGUAGAAGGCACUGGGUACA |  |  | 0.0152 µM | 0.0193 µM
GUUUACCGAGGAUAUACAUGAGGAUCACCCAUGUUCCUAACAAACGUCGGUUCAGCGUGUAGAAGGCGGACCUA | 0.0179 µM | 0.0284 µM |  | 
ACGGAGACACAAAUGUUCCACGGUGCAGAAGGGUCCCUCACAUGAGGAUCACCCAUGUAACUCGGACAGGAUAUGCUCCUGGGA |  |  | 0.135 µM | 0.00978 µM
GGAAACUACGAGAAGGACAUGUGGUCCUUCAGUUACAUGAGGAUCACCCAUGUAGGAUAUCGUAGUUUCAGGAUCGUGAGAUCG | 0.0357 µM | 0.00939 µM |  | 
GGAUAGGACAGAGGAUAUACGUGCUAGAGAUAUUAGCAAAAUUUCCUCACAUGAGGAUCACCCAUGUAGAAGGCUGUCCUAUCG | 0.0194 µM | 0.328 µM |  | 
CCAUAAAAGAUCCAAAAUUACAACAUGAGGAUCACCCAUGUGCAGGAUAUCGUGAAAGUAAAAUACGAGAAGGGCAAACACUGC | 0.365 µM | 0.442 µM |  | 
AUUUCGUCAGGAUAUCCUAGUAAUUGUUUCAUAUUUACAAAGGAGAAGGGACAUGAGGAUCACCCAUGUUGGUC | 0.0646 µM | 0.116 µM |  | 
UUAUCUCAUGAGAAGGACAUGAGGAUCACCCAUGUAGGAUAUCAUGGGUCAGAGGAAUUGAAUCUUCGGAUUCAAUUACUCUUC |  |  | 0.072 µM | 0.0122 µM
CUGGUUGUCGAGGAUAUGUCCCGGCUCGCAGUCGCAGAAGGCGACACAUGAGGAUCACCCAUGUCGGUUCGCGU | 0.0138 µM | 0.0133 µM |  | 
AACAGACGUGCUCUGAGUCCACAUGAGGAUCACCCAUGUGAGAGAAGGACCCUCGAGAGAGUUGGGUAGGAUAUCUCCGAUGGG | 0.027 µM | 0.0805 µM |  | 
GCUGCAUAGUCAGGAUAUGCAACAUAAUAUACAAAAUAGUAUAUUAUGACAUGAGGAUCACCCAUGUAGAAGGGACUGUGCAGU | 0.0193 µM | 0.0199 µM |  | 
AUUUGAAUGUCAGGAUAUGGUAGAUUAUUCUUAUCAGAAGGGAUAAUUAUACUCAAGUACAUGAGGAUCACCCAUGUUAAAUCA |  |  | 0.012 µM | 0.0126 µM
ACAAUAGUAUCACAUGUAUUACAUGAGGAUCACCCAUGUAACUAGGAUAUGUUUUAAAAUUUACAACAGAAGGAGUUAUUAUGU | 0.0082 µM | 0.0146 µM |  | 
GACGGUGAUGUAGGAUAUACGCUGGAAUACAGCGUAGAAGGACAUGAGGAUCACCCAUGUAGAGUGUCUCCAAAUAACACCGUC | 0.0435 µM | 0.285 µM |  | 
GCCAUCACAUGAGGAUAUGGCACCGUUUCGGUGCCAGAAGGCAUGUCAUAAGACAUGAGGAUCACCCAUGUAGUUAAGAUGGCA |  |  |  | 0.0554 µM
CUGUUAUAGGUCCAUUUUUUCAACAUGAGGAUCACCCAUGUGCAGGAUAUCGUGUUAAUUUUCAUCGAGAAGGGCAUAGUCACG | 0.0301 µM | 0.0638 µM |  | 

Sequence | apparent Kd [1] | apparent Kd [2] | apparent Kd [3] | apparent Kd [4]
GAUACGUCAGGAUAUCUGAUGUCUAACUUCGGUUAGACAUCAGAGAAGGGACAUGAGGAUCACCCAUGUAUCAG | 0.0504 µM | 0.0612 µM |  | 
GAAAACAGAGGAUAUACAUGAUUAUGACGAAAGUCAUAAAAACAUGAGGAUCACCCAUGUAGAAGGCUGAAGAA | 0.185 µM | 0.201 µM |  | 
AUAAAACAUGAGGAUCACCCAUGUCAACAAAGUCGAGGAUAUGGGCAAAUAAAAUAAGAACCAGAAGGCGAAUAAC |  |  | 0.371 µM | 0.0347 µM
AUAAAUCAUGUAGGAUAUGCGUGGCGAAGCUAUGCAGAAGGACAUGAGGAUCACCCAUGUCUUUCCGUCUGCGUAUAGACGGAA | 0.0305 µM | 0.279 µM |  | 
AGCUGGUGACAGCAAGAAACUUCACAUGAGGAUCACCCAUGUAGAAGGCUGUACGGUUACCGUACAGAGGAUAUACAUUGAAGA | 0.00559 µM | 0.00863 µM |  | 
GUAGAGUCAGGAUAUACGAGAUCGAAAGAUCGUCGAUCCUUACAUGAGGAUCACCCAUGUAGAAGGGACUCUAC | 0.0227 µM | 0.238 µM |  | 
AUGAGGUCAGGAUAUGCAUGGCGGGACUUGCGUCGUGGCGUGCAGAAGGGACAUGAGGAUCACCCAUGUGGACC | 0.0364 µM | 0.0395 µM |  | 
CCCGGACAUGAGGAUCACCCAUGUUAGGAUAUCUAGAGGAUCUAAACCGAAUAGAUCCAGAGAAGGGAUGUGGG |  | 0.0465 µM |  | 
UCCAACAUGAGGAUCACCCAUGUACAGGAUAUUAGAUCAGCUCAGCGCGUCCGUCAAGAUAUUUCUAAGAAGGGUACUGGGUAC | 0.0202 µM | 0.0331 µM |  | 
GAACCUCUUGUGAGGAUAUGCUGUUGAACGAGCUUGCAGAAGGCACAUGAGGAUCACCCAUGUCUCUUCUGGGU | 0.0204 µM | 0.0283 µM |  | 
CCGAAUAAGCAGGAUAUCGUAUCGGAAACGAUACGAGAAGGGUUAACAUGAGGAUCACCCAUGUUCCUUAACGG | 0.0203 µM | 0.0248 µM |  | 
AAUAACAGAGGAUAUACUGUUUUAUGUGUUUGUUGUUUUAAACAUGAGGAUCACCCAUGUAGAAGGCUGAGUAA | 0.0232 µM | 0.0237 µM |  | 
AGGGUAGUAGGAUAUACAUGAGGAUCACCCAUGUUUCCAUUACGUGACUGGUCCUAGUGUAGAAGGGCUAGCAC |  | 0.0175 µM |  | 
GGGUACAUCGUAGGAUAUCAUGUAAAUACAUGAGGAUCACCCAUGUCGAUGGAGACAUCGGAGAUUGAGAAGGCCGAUGUACCG |  |  | 0.206 µM | 0.0179 µM
UUCGUGCAGCUUUGCUGUACGCGUACAUGAGGAUCACCCAUGUAGGAUAUGGUACGCUUUGCGUGCUAGAAGGAUAUGGAGAGC | 0.0157 µM | 0.0163 µM |  | 
UAAAAGCGAGGAUAUACAUGAGGAUCACCCAUGUGAGGCGAAACGCCUCGGGCCAUCAGUAGAAGGUGCAAAAC | 0.109 µM | 0.0848 µM |  | 
GACAGACAUGAGGAUCACCCAUGUACAAACGUACAAGGAUAUGUGUGGAAACCGUACUAUACAGAAGGUGUCUGUC |  |  | 0.121 µM | 0.151 µM
AUGGACGCAGGAUAUACAUGAGGAUCACCCAUGUUAGGGUUAAGAGAAGGAAGGGAGAGUAGAAGGGCGAGAGU | 0.118 µM | 0.0893 µM |  | 
ACGCCCUGAGGAUAUCUUUUCCCGUACAUGAGGAUCACCCAUGUUUUCCUCCGGGCUUCGAGAGAAGGCAGGCCCA | 0.0223 µM | 0.0412 µM |  | 

Sequence | apparent Kd [1] | apparent Kd [2] | apparent Kd [3] | apparent Kd [4]
GGAUAGGACAGAGGAUAUACGUGCUAGAGAUACUAGUAAAAUUUCCUCACAUGAGGAUCACCCAUGUAGAAGGCUGUCCUAUCG | 0.0361 µM | 0.684 µM |  | 
AUCCGACAUGAGGAUCACCCAUGUCAGGAUAUGGACUGACACCGAAAGAGUGGAGGAACCAGAAGGGACUGGGC | 0.0277 µM | 0.0465 µM |  | 
CAAGGGCAUGAGAAGGCAUAAUAUAUAAUACCACAUGUUUACAUGAGGAUCACCCAUGUUACCUAUGAGGAUAUCAUGCCUACA | 0.0144 µM | 0.0129 µM |  | 
UUGUUGUAUGAAGGAUAUACUUAACAUGAGGAUCACCCAUGUGGUGUUGUGAGUGAGUGAGUUUAGUAGAAGGUCAAUUCUUUU | 0.221 µM | 0.201 µM |  | 
UUACUAUUGGAGAAGGCUCAAUAAUAUAUAAAGGGAGGAUAUCCAACAUGAGGAUCACCCAUGUUUCACCCAUAUGAGGAUCAC | 0.0131 µM | 0.0125 µM |  | 
GGAGACCUCACAGGAUAUGCUGGACUUUGUCCAGCAGAAGGGUGGACAUGAGGAUCACCCAUGUGGUCUUCCAAAAUAUUUAAU |  |  | 0.728 µM | 0.139 µM
GAGGAACAUGAGGAUCACCCAUGUGAGGAUAUGCAUAGUGAGGUAGUAGACGUUUAUUGCAGAAGGUACACUGA | 0.0274 µM | 0.0278 µM |  | 
CUAGUACAUGAGGAUCACCCAUGUCAGGAUAUUGGAUAUGCCUUGGAAAACAUGUUUACAAGAAGGGACUAUAG | 0.0191 µM | 0.0196 µM |  | 
AUGGGCUAGGAGAAGGGCUAGAGUGUGAUAUAUUUGCCCGCGAGCACAUGAGGAUCACCCAUGUAGCAGGAUAUCCAAGCCGGU | 0.00743 µM | 0.018 µM |  | 
UAUAUGUCAGGAUAUUAGUUGUGUUAGAAUUUAUCUUCUGCUGAGAAGGGACAUGAGGAUCACCCAUGUUCCUC | 0.0145 µM | 0.016 µM |  | 
CGAUGACAAAGUCAUCGAUAACGAACAUGAGGAUCACCCAUGUAGGAUAUGCUACUCAAAGAGUAGCAGAAGGACAUGUGCCUU | 0.0342 µM | 0.284 µM |  | 
AGUGUCAUCGAGAAGGCCUCAACAUGAGGAUCACCCAUGUUGCAAAAUGGGAGGAUAUCGCGAAAACAGCUACGUUUCGUAGCA |  |  | 0.0408 µM | 0.00879 µM
GGAGCACAUCAAUACAUGAGGAUCACCCAUGUCGAAUGAUAUGAGGAUAUGCAUCGGAAAACGAUGUAGAAGGCAUAGUGCUCC |  |  | 0.0156 µM | 0.00627 µM
UAUUAUCACGAAGGAUAUGCUGACAUGAGGAUCACCCAUGUAUGUAUAUUGGUCCAGCGUAUUUAGCAGAAGGUCGUGAGUAAA | 0.0454 µM | 0.0735 µM |  | 
GGUGGCGUGAUAACGCUAGAUAUAACAUGAGGAUCACCCAUGUAGGAUAUCCCGCCGUGAGGGCGGGAGAAGGACAACCGAUGG | 0.0371 µM | 0.0349 µM |  | 
GUGGAGUACGUAGGAUAUGUAGGAUAUUCCUACAUGAGGAUCACCCAUGUUGACAUGGAGGAAGGACAGAAGGACGUGCUCCAG |  |  | 0.265 µM | 0.256 µM
AGUGCCAUGUAGAAGGCAGAUCUGAUUCAGAUCUGAGGAUAUACAUGAGGAUCACCCAUGUAAAUGCACUGCACGAGAGUGCAA | 0.012 µM | 0.0439 µM |  | 
AGAUCAUCAGGAUAUACAUGGGUGAAAAAAGUAUAUCCACUACAUGAGGAUCACCCAUGUAGAAGGGAUGAUCA | 0.0173 µM | 0.0151 µM |  | 
